These results are taken from ChEMBL document CHEMBL2380244, “Optimized chemical probes for REV-ERBα” (J Med Chem, 2013).

pEC50, pIC50: −log10 of the molar value. Activity calls are given as the source filed them. The rule behind the calls is not given here.

The species entered for test [1] is Homo sapiens. The experiment in a line: Selectivity ratio of IC50 for LXRalpha (unknown origin) to EC50 for biotinylated REV-ERBalpha (unknown origin).
Test [2] has as its target T1, Nuclear receptor subfamily 1 group D member 1 (Homo sapiens) (UniProt P20393).
T1 sequence (whole entry): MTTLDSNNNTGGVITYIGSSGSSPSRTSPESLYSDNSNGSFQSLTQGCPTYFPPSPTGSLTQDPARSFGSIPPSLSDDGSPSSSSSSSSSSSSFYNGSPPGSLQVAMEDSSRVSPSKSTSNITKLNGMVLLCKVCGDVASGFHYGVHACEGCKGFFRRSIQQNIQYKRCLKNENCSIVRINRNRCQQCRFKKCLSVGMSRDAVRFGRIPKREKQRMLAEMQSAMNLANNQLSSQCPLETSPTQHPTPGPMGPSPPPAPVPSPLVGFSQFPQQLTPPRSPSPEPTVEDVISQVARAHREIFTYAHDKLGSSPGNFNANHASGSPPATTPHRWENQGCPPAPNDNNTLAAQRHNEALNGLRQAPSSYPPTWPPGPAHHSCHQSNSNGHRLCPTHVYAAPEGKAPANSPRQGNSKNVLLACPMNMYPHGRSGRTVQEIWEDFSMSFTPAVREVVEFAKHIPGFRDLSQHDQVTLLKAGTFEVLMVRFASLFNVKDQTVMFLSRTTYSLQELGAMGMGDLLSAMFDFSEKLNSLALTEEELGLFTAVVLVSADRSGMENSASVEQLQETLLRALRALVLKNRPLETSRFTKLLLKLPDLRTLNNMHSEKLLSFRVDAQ
The experiment in a line: Agonist activity at REV-ERBalpha in human U2OS cells assessed as suppression of BMAL1 expression at 20 uM after 40 hrs by luciferase reporter gene assay relative to DMSO-treated control. Format: cell-based. In outline:
(§1)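 U2OS cells stably carrying a mouse Bmal1-promoter luciferase reporter (hygromycin-selected clone) seeded at confluence in 384-well format. Rhythms synchronized by media change and checked over 48 h. Compound added, then bioluminescence recorded in real time every 20 min for 72 h in a temperature-controlled luminometer. Cells then washed and recovery oscillations in full growth medium monitored as a toxicity counter-screen.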
Background: A reporter such as luciferase makes a cellular process visible.

Test [3] concerns the target T1, Nuclear receptor subfamily 1 group D member 1 (Homo sapiens). As to the kind of experiment: Agonist activity at biotinylated REV-ERBalpha (unknown origin) assessed as biotinylated PGC1-beta peptide recruitment after 20 mins by Greiner assay. In outline: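 Biotinylated peptides (final 20 nM) with Eu-W1024 streptavidin (final 20 nM), 20 min RT. Biotinylated REV-ERBα (20 nM) with APC-streptavidin (10 nM), 20 min RT, then 20-fold excess biotin, 15 min RT. Receptor solution added to peptide plates, Eu/APC TR-FRET read. Four wells per peptide averaged, with standard deviation.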

In test [4] the target is T2, Oxysterols receptor LXR-alpha (Homo sapiens) (UniProt Q13133).
T2 sequence (whole entry): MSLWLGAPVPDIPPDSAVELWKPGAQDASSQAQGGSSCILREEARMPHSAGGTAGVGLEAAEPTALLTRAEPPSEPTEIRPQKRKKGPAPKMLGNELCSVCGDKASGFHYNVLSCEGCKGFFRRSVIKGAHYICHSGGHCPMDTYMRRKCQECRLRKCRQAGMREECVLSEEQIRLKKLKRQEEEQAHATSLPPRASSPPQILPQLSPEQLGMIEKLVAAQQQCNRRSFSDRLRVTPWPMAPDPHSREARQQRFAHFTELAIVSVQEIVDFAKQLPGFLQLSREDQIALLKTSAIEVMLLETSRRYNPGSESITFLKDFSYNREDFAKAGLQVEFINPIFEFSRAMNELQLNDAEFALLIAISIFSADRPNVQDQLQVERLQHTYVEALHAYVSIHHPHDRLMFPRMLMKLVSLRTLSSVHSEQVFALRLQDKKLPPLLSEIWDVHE
As to the kind of experiment: Agonist activity at LXRalpha in human THP1 cells assessed as upregulation of LPS-stimulated ABCA1 mRNA expression at 10 uM after 6 hrs by RT-qPCR analysis. In kind it is cell-based. The note with it: THP-1. An outline of the steps: (§2)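 THP-1 cells sub-cultured in RPMI1640 with 10% FBS, stimulated with LPS 10 μg/mL in presence of DMSO or compound at 10 μM. Transcript read-out by RT-qPCR, normalized to TATA box binding protein.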
(In qPCR the cycle at which signal appears reflects the starting amount.)

In test [5] the target is T3, Nuclear receptor subfamily 1 group D member 1 (Homo sapiens, UniProt P20393).
T3 sequence (P20393 whole entry): T1 sequence (whole entry)
As to the kind of experiment: Agonist activity at biotinylated REV-ERBalpha (unknown origin) assessed as increase in biotinylated NCOR peptide recruitment after 1 hr by FRET assay. In outline:
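TR-FRET: 20 nM biotinylated REV-ERBα pre-complexed with 10 nM APC-streptavidin, excess biotin added, then mixed with 20 nM biotinylated NCOR1 on 10 nM Eu-streptavidin. MOPS pH 7.5 buffer with NaF, CHAPS, BSA and 10 mM DTT. Added to compound (serial DMSO dilutions of 10 mM stocks), 1 h at RT, Eu/APC read. Data normalized to basal and minimal HTRF, fitted to a 4-parameter logistic.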

In test [6] the target is T1, Nuclear receptor subfamily 1 group D member 1 (Homo sapiens). As to the kind of experiment: Agonist activity at REV-ERBalpha in human U2OS cells assessed as delay of peak of second cycle at 20 uM by luciferase reporter gene assay relative to DMSO-treated control. Format: cell-based. An outline of the steps:
as §1

Test [7] deals with T4, Oxysterols receptor LXR-alpha (Homo sapiens, UniProt Q13133).
T4 sequence (Q13133 whole entry): T2 sequence (whole entry)
The experiment in a line: Binding affinity to LXRalpha (unknown origin) by radioligand displacement assay. Background: In a radioligand displacement assay an active substance lowers the binding of a labelled ligand.

Test [8] has as its target T1, Nuclear receptor subfamily 1 group D member 1 (Homo sapiens). As to the kind of experiment: Agonist activity at REV-ERBalpha in human THP1 cells assessed as downregulation of LPS-stimulated IL-6 mRNA expression at 10 uM after 6 hrs by RT-qPCR analysis. Particulars: THP-1. In kind it is cell-based. In outline: as §2

`CC(C)(C)OC(=O)CN(Cc1ccc(Cl)cc1)Cc1ccc([N+](=O)[O-])s1` [GSK-4112]: the Ratio IC50/EC50 in test [1] came to 10. Besides, the Activity in test [2] was 6%; in test [3], “Dose-dependent effect”. Also, the outcome in test [4] and in test [8] was Active. Besides, the pEC50 (usually the EC50 on a negative log10 scale, so that one unit is a factor of ten) in test [5] was 6.30. Also, the TIME in test [6] came to 0 h. Further, in test [7], the negative-log IC50 (pIC50) (in general, the IC50 on a negative log10 scale, so that one unit is a factor of ten) is 5.30.
